Screening data deposited in PubChem BioAssay by The Scripps Research Institute Molecular Screening Center.
Most compounds without a hit are left out; they make up all but 2.5% or so of the library.
zfTRPN1 agonist = zebrafish TRPN1 channel agonists, primary screen, cell-based, HEK293, calcium fluorescence; activation, % at 3 µM; actives 0.18% (n = 220,000); HEK293 zebrafish TRPN1-YFP, Fluo-8 calcium fluorescence; 100% = response to 87 µM carbachol; AID 1424, 2008;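 active = activation above its plate's cutoff, the mean activation of test wells on that plate plus 3 SD, cut at about 19% in these data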;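 note: 0% = DMSO alone and 100% = 87 µM carbachol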
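Material: zebrafish TRPN1-YFP in HEK293 cells. Doses: one dose of 3 µM, 0.3% DMSO. Incubation: dye 1 h 37 °C plus 30 min RT. Measured by: intracellular calcium fluorescence with Fluo-8.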
OX1R antag-1 = antagonists of human orexin 1 receptor (OX1R); Orexin/Hypocretin receptor type 1 (Homo sapiens), O43613; OX1R-expressing cells, FRET antagonist read-out; inhibition, % at 6.6 µM; actives 1.8% (n = 330,000); AID 485270, 2010; in the data active = inhibition mostly above about 38%, no sharp cut-off; inactive = mostly below about 40%;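 note: 0% = agonist challenge alone and 100% = reference antagonist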
Target sequence (O43613 whole entry, looked up): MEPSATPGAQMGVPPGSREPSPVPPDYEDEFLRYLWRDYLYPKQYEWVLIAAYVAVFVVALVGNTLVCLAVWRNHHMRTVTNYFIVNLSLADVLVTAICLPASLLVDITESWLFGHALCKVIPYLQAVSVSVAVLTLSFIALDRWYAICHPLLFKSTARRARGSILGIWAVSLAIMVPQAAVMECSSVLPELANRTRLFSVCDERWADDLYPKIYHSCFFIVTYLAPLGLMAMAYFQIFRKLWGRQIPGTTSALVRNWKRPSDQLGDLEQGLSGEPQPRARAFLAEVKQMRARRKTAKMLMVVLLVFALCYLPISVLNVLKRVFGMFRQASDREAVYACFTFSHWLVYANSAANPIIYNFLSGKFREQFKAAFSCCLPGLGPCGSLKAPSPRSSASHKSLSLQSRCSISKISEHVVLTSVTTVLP
CHO parental Ca = ATP-evoked calcium signal inhibitors, parental CHO, primary screen, counter-screen for OX1R antagonist project, cell-based, fluorescence, Fluo-8 calcium dye. parental CHO-K1, ATP-induced calcium, Fluo-8 fluorescence. inhibition, % at 5.6 µM. actives 0.63% (n = 330,000);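 active = inhibition above that plate's mean sample inhibition plus 3 SD, cut at about 26% in these data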;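 note: 0% = ATP-challenged DMSO wells and 100% = DMSO wells without ATP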
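Material: parental CHO cells / Compound: single nominal dose of 5.6 µM per compound / Signal: Fluo-8 fluorescence / Replicates: singlicate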
TRPML3 agonist = human TRPML3 channel agonists, primary screen, cell-based, HEK293 TRPML3-YFP, Fluo-8 calcium fluorescence, 3 µM | Mucolipin-3 (Homo sapiens), Q8TDD5 | 100% = the carbachol control signal | activation, % at 3 µM | actives 0.29% (n = 220,000);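 active = activation above its plate's cutoff, the mean activation of the plate's test wells plus 3 SD, cut at about 12% in these data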;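 note: 0% = DMSO only wells and 100% = carbachol wells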
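system = HEK293 cells stably carrying human TRPML3-YFP | doses = one concentration, 3 µM nominal, 0.3% DMSO | timing = dye loading 1 h 37 °C then 30 min ambient, 125 s read | detection = Fluo-8 calcium dye fluorescence, ex 470-495, em 515-575 nm | benchmarks = high control carbachol 87 µM, low control DMSO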
OX1R antag-2 = OX1R (HCRTR1) antagonists, primary screen, fluorescence, CHO/OX1R cells, Fluo-8 calcium, orexin A. Orexin/Hypocretin receptor type 1 (Homo sapiens), O43613. actives 0.43% (n = 330,000). inhibition, % at 5 µM. Fluo-8 calcium fluorescence;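 active = inhibition above its plate's threshold, mean inhibition of all tested compounds on the plate plus 3 SD, cut at about 37% in these data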;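 note: 0% = orexin A challenge wells and 100% = SB-334867-A antagonist wells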
* = called active by the depositor; . = no result shown.

SMILES | zfTRPN1 agonist | OX1R antag-1 | CHO parental Ca | TRPML3 agonist | OX1R antag-2
COc1ccc(CNC(=O)CN2C(=O)c3ccc([N+](=O)[O-])cc3C2=O)cc1 | . | 76* | -12 | . | -22
CCOc1cc(CNCCO)cc(Br)c1OCc1ccc(Cl)cc1Cl | 1 | -7 | 19 | 2 | 41*
COc1ccc(-n2nc([N+](=O)[O-])c(=NCc3ccco3)n2O)cc1 | -1 | 43 | 7 | -1 | 1
O=S(=O)(NCc1nc2ccccc2[nH]1)c1ccccc1 | . | 16 | -2 | . | 0
Cc1ccc(S(=O)(=O)/N=C2/NC(=O)/C(=C/c3cc([N+](=O)[O-])ccc3O)S2)cc1 | . | 20 | 48* | . | 43*
CSc1nc2nccc(-c3ccc(Oc4ccccc4)cc3)n2n1 | -2 | 12 | -4 | 0 | -35
C=CCn1c(C)cc(C(=O)CSc2nc3ccccc3[nH]2)c1C | 7 | 42* | 21 | 3 | 46*
CCCN(CC(=O)Nc1cc(C)on1)CC(=O)Nc1ccccc1C | . | -3 | -17 | . | -4
Cc1cc(OCC(=O)N(C)C2CCCCC2)ccc1Cl | -1 | 27 | -19 | 0 | -23
O=C(Oc1cccc(C(=S)N2CCOCC2)c1)c1cccc([N+](=O)[O-])c1 | -1 | 17 | -12 | 0 | -19
O=C1c2cccc3c([N+](=O)[O-])ccc(c23)C(=O)N1c1nccs1 | -3 | 62* | 14 | -2 | 20
Cc1ccc2nc(SCC(=O)Nc3cc(C)on3)c(C)cc2c1 | . | 15 | 0 | . | -15
Fc1ccc(C(CCCn2nnc(-c3cccnc3)n2)c2ccc(F)cc2)cc1 | 1 | 41 | 35* | 1 | 48*
O=C(O)c1cc(O)c2c(c1)[C@H]([C@H]1c3cc(C(=O)O)cc(O)c3C(=O)c3c(O[C@@H]4O[C@H](CO)[C@@H](O)[C@H](O)[C@H]4O)cccc31)c1cccc(OC3O[C@H](CO)[C@@H](O)[C@H](O)[C@H]3O)c1C2=O (some centres undefined) | . | 43 | 2 | . | 14
Cc1c(NC(=O)c2ccc3c(c2)OCO3)cccc1-c1nc2ccccc2o1 | 1 | 52* | -25 | 0 | -5
COc1ccc2nc(N3CCC(C)CC3)c(C#N)cc2c1 | 2 | 58* | -16 | 0 | -21
Cc1cccn2c(=O)c3cc(C(=O)NCC4CCCO4)c(=N)n(C4CCCCC4)c3nc12 (centres undefined) | . | 44* | -24 | . | -22
CCCc1nnc(NC(=O)CCC(=O)N2CCN(Cc3ccc(F)cc3)CC2)s1 | . | 16 | -2 | . | -2
Cc1ccc(N(CC(=O)N2CCN(c3ccccc3F)CC2)S(=O)(=O)c2c(C)noc2C)cc1 | . | 6 | 5 | . | -13
COc1ccc(C(=O)OCc2ccccc2F)cc1S(=O)(=O)N1CCCC1 | . | 9 | -9 | . | 7
CC1Sc2ccc(S(=O)(=O)N3CCC(C(=O)Nc4ccc(Cl)cc4)CC3)cc2NC1=O (centres undefined) | . | 14 | 54* | . | 22
N#C/C(=N\Nc1ccc(S(=O)(=O)N2CCCCCC2)cc1)C(N)=S | 6 | 49* | -5 | 4 | -11
COc1ccc(NC(=S)Nc2cccc([N+](=O)[O-])c2)cc1 | 2 | 8 | -2 | 1 | -2
CCN(CC)c1ccc(/C=C2\SC(=O)N(C(C)C)C2=O)o1 | 40* | 25 | -11 | 9 | -20
CCOC(=O)C1=NN(C(=O)c2ccc(C)cc2)C(O)(c2ccc(Cl)cc2)C1 (centres undefined) | 25* | 15 | -12 | 18* | -9
SMILES | zfTRPN1 agonist | OX1R antag-1 | CHO parental Ca | TRPML3 agonist | OX1R antag-2
CN(C)C=NC(=O)c1ccc([N+](=O)[O-])c(CS(=O)(=O)c2ccc(Cl)cc2)c1 | 1 | 72* | -9 | 2 | -9
c1ccc2c(c1)ncn2CCCCOc1ccc2c(c1)CCC2 | 1 | 19 | 37* | 1 | -7
CC(=O)c1sc(N/N=C\c2ccccc2O)nc1C | 1 | 51* | 5 | 1 | -7
COc1cc(C(=O)NCc2cccnc2)ccc1OCC(=O)Nc1cccc(C(F)(F)F)c1 | . | 25 | 43* | . | 29
O=C(CNc1cc(S(=O)(=O)N2CCOCC2)ccc1NCC1CCCO1)Nc1ccc(F)c(F)c1 (centres undefined) | . | 11 | -19 | . | -25
CSc1nnc(NC(=O)c2cccc(S(=O)(=O)N3CCOCC3)c2)s1 | . | -3 | -1 | . | -8
CCOC(=O)CN1C(=O)/C(=C/c2cccc(Br)c2)Oc2ccccc21 | . | 12 | -4 | . | -14
COc1cccc(NC(=O)CCN2C(=O)c3ccc([N+](=O)[O-])cc3C2=O)c1 | -1 | 50* | -10 | -1 | -23
Cc1cc(NCc2ccccn2)nc2ccccc12 | -2 | 3 | -7 | 1 | -33
CC1CCCC(NC(=O)CCNC(=O)c2ccc(Br)cc2)C1C (centres undefined) | . | 18 | -26 | . | -20
COc1ccc2sc(-c3ccc(N(C)C)cc3)c(C#CCCO)c2c1 | . | 51* | -11 | . | 34
CCCn1c(O)c(N=NC(=O)c2ccco2)c2ccccc21 | 0 | 36 | -27 | 0 | -43
Cc1ccc2nc3c(cc(C(=O)NCC4CCCO4)n3C)c(=O)n2c1 (centres undefined) | 1 | . | . | 1 | .
C=CCNC(=S)N/N=C(\C)c1ccccn1 | 0 | 5 | 29* | 1 | 24
COc1ccc(CCNC(=O)C2=CCN(S(=O)(=O)c3ccc(F)cc3)CC2)cc1OC | . | 10 | 5 | . | -18
